Screening data (PubChem)
KLK5 inh = kallikrein 5 (human) inhibition. Q9Y337. recombinant hK5, fluorogenic AMC substrate cleavage. inhibition, % at 5 µM. actives 0.59% (n = 210,000);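 active means inhibition of 40% or more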;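 further: 0% = enzyme controls without compound and 100% = no-enzyme blanks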
FXIIa inh 1536 = factor XIIa (human) inhibition. AID 800. P00748. actives 0.3% (n = 220,000). inhibition, % at 5 µM. purified FXIIa, Boc-QGR-AMC fluorogenic substrate, 2 h; in the data active means inhibition above about 40%;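 further: 0% = enzyme with no compound and 100% = blank without enzyme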
m-calpain inh = inhibitors of pig calpain II. actives 0.37% (n = 220,000). inhibition, % at 16 µM. purified calpain II, fluorogenic peptide substrate, 30 min;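 active means inhibition above about 50%, limit read from the data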
FXIa inh 1536 = factor XIa (human) inhibition | inhibition, % at 5 µM | actives 0.14% (n = 220,000) | purified FXIa, Boc-Glu-Ala-Arg-AMC fluorogenic substrate;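 active means inhibition of at least 40%; inactive means inhibition below 40%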;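 further: fluorescence of freed AMC excited at 355 nm; 0% = enzyme without compound and 100% = no enzyme blank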
Furin inhibitor = human furin inhibition. P09958. purified furin, fluorogenic substrate cleavage. inhibition, % at 20 µM or 30 µM. actives 0.061% (n = 220,000); in the data active means inhibition above about 25%
Target sequence (P09958 108-714 limits assumed): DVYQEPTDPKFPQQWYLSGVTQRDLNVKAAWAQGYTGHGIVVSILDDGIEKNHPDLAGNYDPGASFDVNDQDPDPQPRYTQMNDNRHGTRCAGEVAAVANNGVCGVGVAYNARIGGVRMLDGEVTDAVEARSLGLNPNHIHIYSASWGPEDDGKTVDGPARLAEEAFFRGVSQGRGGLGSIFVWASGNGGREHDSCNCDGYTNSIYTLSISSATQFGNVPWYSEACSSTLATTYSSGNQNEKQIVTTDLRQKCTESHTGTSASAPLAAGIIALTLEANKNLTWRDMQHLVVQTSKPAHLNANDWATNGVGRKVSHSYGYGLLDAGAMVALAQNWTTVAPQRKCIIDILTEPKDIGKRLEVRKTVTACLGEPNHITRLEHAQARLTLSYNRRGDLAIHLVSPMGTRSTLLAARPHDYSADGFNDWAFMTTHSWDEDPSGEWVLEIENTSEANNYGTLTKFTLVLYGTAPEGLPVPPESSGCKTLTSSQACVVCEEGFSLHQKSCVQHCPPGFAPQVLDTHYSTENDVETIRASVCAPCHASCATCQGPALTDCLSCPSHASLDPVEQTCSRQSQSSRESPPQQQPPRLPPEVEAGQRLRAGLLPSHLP
Thrombin inh = thrombin (human) inhibition; alpha-thrombin, Boc-VPR-AMC fluorogenic substrate cleavage; AID 1046; actives 0.26% (n = 220,000); inhibition, % at 5 µM;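 active means inhibition at or above 40%; inactive means inhibition below 40%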;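 further: 0% = enzyme with no compound and 100% = wells without enzyme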
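System – human alpha-thrombin · Medium – pH 7.5 Tris (50 mM) with NaCl 150 mM, Tween 20 0.05% · Compound – single-point dosing at 5 µM, 0.2% DMSO · Incubation – enzyme reaction carried out at room temperature · Technique – fluorescence of released AMC, ex 355 nm, em 460 nm · Read-out basis – % inhibition of thrombin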
* = called active by the depositor; / = no result given. Sampled rows, rich in hits. Any-hit rate of the full collection: about 1.4%.

SMILES	KLK5 inh	FXIIa inh 1536	m-calpain inh	FXIa inh 1536	Furin inhibitor	Thrombin inh
COC(=O)c1c(NC(=O)c2ccoc2C)sc2c1CCC2	0	21	-79	4	-12	0
CCOC(=O)C1CCN(S(=O)(=O)c2cc(Br)cc3c2N(C(=O)C2CC2)CC3)CC1	-2	7	61*	-3	-11	-2
CCOC(=O)CNC(=O)Nc1cccc(Cl)c1C	-23	10	-27	0	0	3
CS(=O)(=O)Nc1cccc(C(=O)CC2(O)C(=O)Nc3ccc(Br)cc32)c1 (stereo unspecified)	73*	23	-5	23	-8	60*
CC(C)(C)NC(=O)NC(=O)CN1CCN(c2ccc(O)cc2)CC1	-6	4	74*	-2	-19	-7
Cc1cccc(/N=C/C2=C(O)CC(C)(C)CC2=O)n1	3	8	-9	2	46*	-1
c1ccc(-n2nnnc2CN2CCOCC2)cc1	-1	14	-6	8	-18	0
CCNCC(=O)N1c2ccccc2CCc2ccc(NC(C)=O)cc21	-3	17	-8	9	23	2
Cc1cc(C)nc(-n2nc(C)cc2Nc2ccccc2)n1	54*	-2	0	-2	-10	104*
Cc1cccc(N2CCN(C(=S)Nc3ccc4nc(N5CCN(C)CC5)cc(C)c4c3)CC2C)c1 (stereo unspecified)	-2	6	-27	1	-15	0
O=C(CN1CCN(Cc2ccccc2F)C1=O)NC1CCCC1	1	8	-25	-5	-22	2
O=C(CSc1nc2c(cnn2-c2ccccc2)c(=O)[nH]1)N1N=C(c2cccs2)CC1c1ccc(F)cc1 (stereo unspecified)	-7	12	-68	8	-26	5
COc1cccc(CNc2ccc(S(N)(=O)=O)cc2)c1OC	31	107*	5	6	-22	18
CSc1nc(-c2ccccc2)nc(N2CCCC2)c1C(C)=O	-3	11	33	-2	-6	0
CCN(C(=O)Cc1cccs1)c1nnc(-c2cccnc2)s1	44*	6	-25	-5	-23	14
Cc1nnc(NC(=O)c2ccccc2F)s1	-12	11	5	7	-23	-5
Cc1ccc(OCC(=O)N2CCC(N3CCCCCC3)CC2)cc1	-32	-1	-13	-14	-24	42*
CC(=O)c1c(C)[nH]c(C(=O)OCc2cccc(Cl)c2)c1C	-2	6	54*	20	-6	-6
Cc1ccc(Cl)cc1N(Cc1ccc(C(=O)NCc2cccnc2)cc1)S(=O)(=O)c1ccccc1	-6	14	52*	4	-10	1
COC(=O)c1c(NC(NC(C)=O)C(Cl)(Cl)Cl)sc2c1CCCC2 (stereo unspecified)	-7	8	55*	3	-13	-2
Cn1c(=O)c2c(SCC(=O)N3CCCc4ccccc43)nc(CC(C)(C)C)nc2n(C)c1=O	-8	16	15	6	-10	0
Cc1ccc(C(=O)NCCCNc2ccccc2[N+](=O)[O-])cc1	1	2	51*	-2	-12	-14
Cc1cccc(C(=O)N/N=C/c2ccc(OC3CSC3)cc2)c1	-23	10	-37	-8	-27	1
COc1ccc(-c2[nH]ncc2C2N=C(N)Nc3nc4ccccc4n32)cc1 (stereo unspecified)	18	31	38	47*	-4	9
Cc1ccc(C(=O)n2nc(-c3cccnc3)nc2N)cc1	74*	94*	-10	48*	-19	82*
SMILES	KLK5 inh	FXIIa inh 1536	m-calpain inh	FXIa inh 1536	Furin inhibitor	Thrombin inh
O=C1CN(CC(=O)N2CCOCC2)c2ccccc2O1	42*	24	18	14	-21	11
CC1CN(CC(O)COC2CCC(C(C)(C)C)CC2)CC(C)O1 (stereo unspecified)	43*	26	22	28	0	2
Nc1nc(-c2ccc(Cl)cc2)cc(C(F)(F)F)n1	42*	16	1	9	-24	10
CC(=O)/C(=C/Nc1ccc(Oc2ccccc2)cc1)c1ccccc1	-24	4	23	5	2	-1
Fc1ccc(Oc2cnc3ccccc3n2)cc1	3	10	-11	-1	-36	95*
COCCNc1nc2c(c(=O)n(Cc3ccc(OC)cc3)c(=O)n2C)n1C	-1	-10	/	-9	-15	0
Cc1ccc(/C=C(\NC(=O)c2ccccc2)C(=O)N2CCCC2C(=O)O)cc1 (stereo unspecified)	-2	2	-27	-5	-34	-9
Cc1ccc(-n2cc(C(C)(C)C)[nH]c2=S)cc1	-8	11	-9	2	-21	1
CCN(CC)CCCNC(=O)c1ccc2c(Cl)c3c(nc2c1)CCCC3	-3	7	-25	-5	-22	11
O=C(NCc1ccccc1Cl)c1cccc(C(F)(F)F)c1	41*	14	33	-2	-13	40
CC(=O)c1c(C)nn(-c2ccccc2)c1C	-4	11	-6	2	-5	-3
Cc1ccc(C)c(NC(=O)CSc2nc3nc(-c4cccs4)cc(C(F)(F)F)c3c(=O)[nH]2)c1	3	4	-95	3	-30	0
COC(=O)c1cn(NC(=O)C2CCCO2)c(=O)c2ccccc12 (stereo unspecified)	-9	7	7	-8	-5	-1
CCOC(=O)C1CCCN(C2CC(=O)N(c3ccc(NC(C)=O)cc3)C2=O)C1 (stereo unspecified)	0	7	18	-2	-15	-1
CC1CCC2C(=O)N(c3ccc(NC4CCCCC4)c([N+](=O)[O-])c3)C(=O)C2C1 (stereo unspecified)	-18	10	40	4	-17	3
Cn1c(CNc2ccc(Cl)cc2)nnc1SCc1ccccc1	3	14	1	3	-6	1
CCOc1ccc(NC(=O)COC(=O)c2ccc3c(c2)C(=O)N(CCc2ccccc2)C3=O)cc1	-7	2	22	-7	-4	-6
CCOc1ccccc1NC(=O)CN1C(=O)COc2ccc(Cl)cc21	43*	19	12	17	-2	29
Cc1nc(C)c(C(=O)N/N=C/c2cn(C)c3ccccc23)s1	-2	14	0	0	-7	-1
Oc1ccc(C2Nc3cccc4cccc(c34)N2)c(O)c1	57*	14	-174	11	-23	67*
CSCCC(NC(=O)c1ccc(Br)cc1)C(=O)O (stereo unspecified)	-4	5	-32	-2	-19	-7
CCOC(=O)c1cnc(SC2CCc3ccccc3C2=O)nc1N (stereo unspecified)	-22	9	59*	0	-18	-5
CSc1nc(Oc2ccccc2)c2sccc2n1	-30	-3	54*	-17	0	6
Cc1c(C(=O)O)oc2c1/C(=N\O)CCC2	-26	13	-3	1	-7	-2
